Results published in ChEMBL document CHEMBL3297663, “Synthesis and evaluation of (E)-2-(acrylamido)cyclohex-1-enecarboxylic acid derivatives as HCA1, HCA2, and HCA3 receptor agonists” (Bioorg Med Chem, 2014).
Calls of active or inactive are those of the source. No cut-off for these calls is given here.

Legend:
Format in all cases: functional, cell-based
[1] = target: T1, Hydroxycarboxylic acid receptor 2 (Homo sapiens, UniProt Q8TDS4); test: Agonist activity at human HCA2 receptor expressed in Flp-In-293 cells assessed as inhibition of forskolin-induced cAMP accumulation after 30 mins
T1 sequence (Q8TDS4 whole entry): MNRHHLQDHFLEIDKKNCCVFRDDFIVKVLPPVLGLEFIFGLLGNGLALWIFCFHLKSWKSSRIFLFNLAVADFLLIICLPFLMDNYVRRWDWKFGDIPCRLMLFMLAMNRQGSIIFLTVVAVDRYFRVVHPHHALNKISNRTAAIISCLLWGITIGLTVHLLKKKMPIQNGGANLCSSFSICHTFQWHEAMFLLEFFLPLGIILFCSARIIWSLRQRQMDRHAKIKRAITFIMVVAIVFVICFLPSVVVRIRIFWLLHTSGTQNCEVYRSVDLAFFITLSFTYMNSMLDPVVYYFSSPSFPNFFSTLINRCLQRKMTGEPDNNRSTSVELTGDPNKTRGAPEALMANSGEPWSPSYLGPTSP
Summary of the method: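 EC50 values come from an intracellular cAMP assay in Flp-In-293 cells stably expressing the receptor (10,000 cells/well). Cells were co-incubated 30 min with forskolin and compound in PBS, 2% BSA and 0.5 mM IBMX. Values are mean ± SD of at least three experiments, each in duplicate.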

[2] = target: Hydroxycarboxylic acid receptor 3 (Homo sapiens) (UniProt P49019); test: Agonist activity at human HCA3 receptor expressed in Flp-In-293 cells assessed as inhibition of forskolin-induced cAMP accumulation up to 50 uM after 30 mins
Sequence of Hydroxycarboxylic acid receptor 3 (Homo sapiens) (P49019 whole entry): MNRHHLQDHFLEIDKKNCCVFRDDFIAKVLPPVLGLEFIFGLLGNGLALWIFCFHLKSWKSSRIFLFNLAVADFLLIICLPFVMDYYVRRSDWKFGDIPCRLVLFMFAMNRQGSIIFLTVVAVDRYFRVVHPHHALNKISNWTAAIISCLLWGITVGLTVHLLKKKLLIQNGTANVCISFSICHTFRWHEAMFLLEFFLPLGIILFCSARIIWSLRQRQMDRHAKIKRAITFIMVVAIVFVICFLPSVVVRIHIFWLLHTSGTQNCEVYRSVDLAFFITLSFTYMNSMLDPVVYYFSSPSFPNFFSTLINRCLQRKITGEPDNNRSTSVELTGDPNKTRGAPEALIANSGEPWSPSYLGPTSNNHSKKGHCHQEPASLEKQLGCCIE
Summary of the method: (§1)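 Stable HCA-expressing Flp-In-293 cells (10,000/well) were treated with compound plus forskolin for 30 min in PBS containing 2% BSA and 0.5 mM IBMX. The value is the maximal % inhibition of forskolin-stimulated cAMP, with the forskolin-only level taken as 100%. Data are mean ± SD from at least three experiments, each in duplicate.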

[3] = target: Hydroxycarboxylic acid receptor 1 (Homo sapiens) (UniProt Q9BXC0); test: Agonist activity at human HCA1 receptor expressed in Flp-In-293 cells assessed as inhibition of forskolin-induced cAMP accumulation up to 50 uM after 30 mins; summary of the method: as §1
Sequence of Hydroxycarboxylic acid receptor 1 (Homo sapiens) (Q9BXC0 whole entry): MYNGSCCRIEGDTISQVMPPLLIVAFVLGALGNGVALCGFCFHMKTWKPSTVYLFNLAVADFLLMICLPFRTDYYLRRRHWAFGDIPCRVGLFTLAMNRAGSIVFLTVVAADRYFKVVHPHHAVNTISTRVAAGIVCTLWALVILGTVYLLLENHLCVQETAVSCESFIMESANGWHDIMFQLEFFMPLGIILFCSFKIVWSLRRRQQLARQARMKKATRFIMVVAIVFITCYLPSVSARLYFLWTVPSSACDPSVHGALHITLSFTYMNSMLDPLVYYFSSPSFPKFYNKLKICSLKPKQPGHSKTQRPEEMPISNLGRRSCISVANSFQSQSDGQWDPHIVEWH

[4] = target: Hydroxycarboxylic acid receptor 3 (Homo sapiens) (UniProt P49019); test: Agonist activity at human HCA3 receptor expressed in Flp-In-293 cells assessed as inhibition of forskolin-induced cAMP accumulation at 50 uM after 30 mins
Summary of the method: (§2)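 Flp-In-293 cells stably transfected with HCA receptor plasmids were plated at 10,000 cells/well. They were stimulated with forskolin plus compound for 30 min in PBS with 2% BSA and 0.5 mM IBMX. Inhibition of cAMP accumulation at a single compound concentration is expressed as % of the forskolin-stimulated level (set to 100%). Values are mean ± SD of at least three experiments, each in duplicate.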

[5] = target: T1, Hydroxycarboxylic acid receptor 2; test: Agonist activity at human HCA2 receptor expressed in Flp-In-293 cells assessed as inhibition of forskolin-induced cAMP accumulation at 50 uM after 30 mins; summary of the method: as §2
[6] = target: Hydroxycarboxylic acid receptor 1 (Homo sapiens) (UniProt Q9BXC0); test: Agonist activity at human HCA1 receptor expressed in Flp-In-293 cells assessed as inhibition of forskolin-induced cAMP accumulation at 50 uM after 30 mins; summary of the method: as §2
[7] = target: T1, Hydroxycarboxylic acid receptor 2; test: Agonist activity at human HCA2 receptor expressed in Flp-In-293 cells assessed as inhibition of forskolin-induced cAMP accumulation up to 50 uM after 30 mins; summary of the method: as §1

Structure (SMILES) | EC50 [1] [µM] | Emax [1] [%] | inhibition [2] | inhibition [3] | inhibition [4] [%] | inhibition [5] [%] | inhibition [6] [%] | inhibition [7]
O=C(C#Cc1ccc2cc(O)ccc2c1)NC1=C(C(=O)O)CCCC1 | 0.9 | 98 | inactive | inactive | – | – | – | –
O=C(/C=C/C#Cc1ccccc1)NC1=C(C(=O)O)CCCC1 | 3.6 | 90 | – | inactive | 56 | – | – | –
O=C(/C=C/c1ccc2c(c1)OCCO2)NC1=C(C(=O)O)CCCC1 | 6.8 | 93 | – | inactive | 66 | – | – | –
COc1cc2nc(/C=C/C(=O)NC3=C(C(=O)O)CCCC3)ccc2c(OC)c1OC | – | – | – | – | 61 | 53 | 38 | –
O=C(O)C1=C(NC(=O)[C@H]2C[C@H]2c2ccc3ccccc3c2)CCCC1 (racemic) | – | – | inactive | inactive | – | 34 | – | –
O=C(CCc1ccc2cc(O)ccc2c1)NC1=C(C(=O)O)CCCC1 | 1.9 | 97 | inactive | – | – | – | 26 | –
O=C(/C=C/c1ccc2ccccc2c1)NC1=C(C(=O)O)CCCC1 | 4.5 | 94 | inactive | – | – | – | 14 | –
O=C(CCc1ccc2c(c1)OCO2)NC1=C(C(=O)O)CCCC1 | 51.6 | 85 | – | – | 62 | – | 28 | –
O=C(O)C1=C(NC(=O)[C@@H]2C[C@H]2c2ccc3ccccc3c2)CCCC1 (racemic) | 12.5 | 96 | – | – | 55 | – | 40 | –
Cc1ccc2cc(/C=C/C(=O)NC3=C(C(=O)O)CCCC3)ccc2n1 | – | – | inactive | inactive | – | – | – | inactive
O=C(/C=C/c1ccnc2ccccc12)NC1=C(C(=O)O)CCCC1 | – | – | inactive | inactive | – | – | – | inactive
O=C(/C=C/c1cc2ccccc2nc1Cl)NC1=C(C(=O)O)CCCC1 | 27.4 | 79 | – | – | 52 | – | 37 | –
O=C(/C=C/c1ccc2ccccc2n1)NC1=C(C(=O)O)CCCC1 | 4.1 | 99 | inactive | inactive | – | – | – | –
O=C(CCc1ccc2ccccc2c1)NC1=C(C(=O)O)CCCC1 | 8.3 | 97 | – | – | 66 | – | 41 | –
COc1ccc(/C=C/C(=O)NC2=C(C(=O)O)CCCC2)c(Cl)c1OC | 26.3 | 95 | – | – | 48 | – | 36 | –
O=C(/C=C/c1ccc2cccc(O)c2n1)NC1=C(C(=O)O)CCCC1 | – | – | inactive | inactive | – | 27 | – | –

Structure (SMILES) | EC50 [1] [µM] | Emax [1] [%] | inhibition [2] | inhibition [3] | inhibition [4] [%] | inhibition [5] [%] | inhibition [6] [%] | inhibition [7]
O=C(/C=C/c1cccc2cccnc12)NC1=C(C(=O)O)CCCC1 | – | – | – | inactive | 54 | – | – | inactive
COc1ccc2cc(/C=C/C(=O)NC3=C(C(=O)O)CCCC3)ccc2c1 | – | – | inactive | – | – | – | 26 | inactive
COc1nc2ccccc2cc1/C=C/C(=O)NC1=C(C(=O)O)CCCC1 | – | – | – | – | 58 | 59 | 27 | –
O=C(CCc1ccc2ncccc2c1)NC1=C(C(=O)O)CCCC1 | – | – | – | – | 60 | 70 | 26 | –
COc1cc(/C=C/C(=O)NC2=C(C(=O)O)CCCC2)cc(Br)c1OC | – | – | – | inactive | 46 | 23 | – | –
O=C(/C=C/c1ccc2c(c1)OCO2)NC1=C(C(=O)O)CCCC1 | 5.8 | 83 | – | inactive | 26 | – | – | –
Cc1ccc2cc(CCC(=O)NC3=C(C(=O)O)CCCC3)ccc2n1 | 36.4 | 82 | – | – | 54 | – | 23 | –
O=C(CCc1cccc2cccnc12)NC1=C(C(=O)O)CCCC1 | – | – | – | inactive | 55 | 60 | – | –
O=C(/C=C/c1cc2c(cc1Cl)OCO2)NC1=C(C(=O)O)CCCC1 | – | – | – | – | 59 | 17 | 34 | –
O=C(/C=C/c1ccc2cc(O)ccc2c1)NC1=C(C(=O)O)CCCC1 | 1.4 | 96 | inactive | inactive | – | – | – | –
O=C(/C=C/c1cc2c(cc1Br)OCO2)NC1=C(C(=O)O)CCCC1 | – | – | – | inactive | 54 | 24 | – | –
COc1ccc2nc(Cl)c(CCC(=O)NC3=C(C(=O)O)CCCC3)cc2c1 | 4.1 | 91 | – | – | 53 | – | 24 | –
O=C(/C=C/c1ccc2ncccc2c1)NC1=C(C(=O)O)CCCC1 | – | – | – | – | 39 | 68 | 24 | –
COc1ccc2nc(Cl)c(/C=C/C(=O)NC3=C(C(=O)O)CCCC3)cc2c1 | 6.3 | 86 | inactive | – | – | – | 21 | –
COc1ccc(/C=C/C(=O)NC2=C(C(=O)O)CCCC2)cc1OC | – | – | – | – | 58 | 51 | 31 | –
